Measured values of several laboratories.
Each line is one published result; the experiments were not run side by side.
Target: Serine/threonine-protein kinase MARK2 (MARK2, Homo sapiens, UniProt Q7KZI7)

Structure (SMILES) | test | conditions | remaining binding [%]
Cc1cnc(Nc2ccc(C(=O)N3CCC(N4CCCC4)CC3)cc2)nc1-c1cc2ccccc2s1 | binding, competition with immobilised ligand | 1 µM | 68
O=S(=O)(NC1CCC(c2cc(F)ccc2F)(S(=O)(=O)c2ccc(Cl)cc2)CC1)C(F)(F)F (stereo not shown) | cell-free assay, competition with immobilised ligand | 1 µM | 100
c1cncc(-c2cccc(Nc3nccc(NC4CCCCC4)n3)c2)c1 | binding, competition with immobilised ligand | 10 µM | 81
COc1cnc(Nc2cccc(S(N)(=O)=O)c2)nc1N1CCN(c2ccccc2)C(=O)C1 | binding, competition with immobilised ligand | 1 µM | 100
O=C(c1ccc(Nc2nccc(-c3cc4ccccc4s3)n2)cc1)N1CCC(N2CCCC2)CC1 | binding, competition with immobilised ligand | 1 µM | 91
N[C@H]1CCN(c2nccc(-c3cnn4ncccc34)n2)C1 | binding | 1 µM | 100
O=C(NCCCN1CCOCC1)c1ccc(Nc2ncc(Cl)c(-c3ccc(Cl)s3)n2)cc1 | binding, competition with immobilised ligand | 1 µM | 74
CN(C)c1nccc(-c2cnc3ncccn23)n1 | binding | 1 µM | 100
O=C(Nc1c[nH]nc1C(=O)NC1CCNCC1)c1cc(F)cc(F)c1 | binding, competition with immobilised ligand | 1 µM | 100
c1cnn2ncc(-c3ccnc(N4CCC45COC5)n3)c2c1 | binding | 1 µM | 63
C[C@H](c1ccnc(Nc2nc3ccc(-c4cc(N(C)C)ncn4)cc3[nH]2)c1)N1CCN(C(=O)CC(F)(F)F)CC1 | cell-free assay, competition with immobilised ligand | 0.1 µM | 100
C[C@@H](c1ccc(-n2cnc3c(N)ncnc32)cc1)N1CCc2nn(C)c(Cc3ccccc3)c2C1=O | binding, competition with immobilised ligand | 0.1 µM | 91
O=C(Nc1cccnn1)N1CCC(=Cc2cccc(Oc3ccc(C(F)(F)F)cn3)c2)CC1 | cell-free assay, competition with immobilised ligand | 1 µM | 100
CN(C)c1nccc(-c2cnn3ncccc23)n1 | binding | 1 µM | 96
CS(=O)(=O)NCC[C@H](NC(=O)c1cncc2c1cnn2-c1ccc(F)cc1)c1ccnc(S(C)(=O)=O)c1 | cell-free assay, competition with immobilised ligand | 1 µM | 75
Cc1cnn2ncc(-c3ccnc(N(C)C)n3)c2c1 | binding | 1 µM | 100
C[C@H](NC(=O)c1cnc2n1[C@](C)(Cc1ccc(C#N)cc1)C(=O)N2c1cc(Cl)c(F)c(Cl)c1)C(=O)NC1(c2ccccn2)CC1 | cell-free assay, competition with immobilised ligand | 1 µM | 100
CCN1CCN(Cc2ccc(C(=O)Nc3ccc(C)c(Oc4ccc5c(c4)CC(=O)N5)c3)cc2C(F)(F)F)CC1 | binding, competition with immobilised ligand | 1 µM | 100
C[C@@]1(Cc2ccc(C#N)cc2)C(=O)N(c2cc(Cl)cc(Cl)c2)c2ncc(C(=O)NC3(c4nc(C5CCC5)no4)CC3)n21 | cell-free assay, competition with immobilised ligand | 1 µM | 85
COc1ccnn2ncc(-c3ccnc(N(C)C)n3)c12 | binding | 1 µM | 92
CO[C@@H](C)c1c(Nc2ccc([C@@H](N(C)C(=O)C3CCS(=O)(=O)CC3)C(F)(F)F)cc2)cnc2cc(Cl)nn12 | cell-free assay, competition with immobilised ligand | 1 µM | 100
C=CC(=O)N1CCC(C(=O)NCC(=O)N2CCN(c3nc(-c4cnc(N)nc4C(F)F)nc(N4CCOCC4)n3)CC2)CC1 | binding, competition with immobilised ligand | 1 µM | 90
